# Laboratory results published in ChEMBL document CHEMBL1153538, “Discovery of novel antileishmanial agents in an attempt to synthesize pentamidine-aplysinopsin hybrid molecule” (J Med Chem, 2009).
# Active and inactive are the calls of the source. No cut-off for these calls is given here.
# Experiments:
# Leishmania donovani [1] = assay: Antileishmanial activity against Leishmania donovani MHOM/IN/Dd8 […] carrying firefly luciferase gene infected in mouse J774A1 cells assessed as relative luminescence unit at 10 ug/mL after 72 hrs; format: functional; details: for inhibition at 10 µg/mL: MHOM/IN/Dd8, J774.A1, 72 h; for inhibition: J774.A1
# Leishmania donovani [2] = assay: Antileishmanial activity against Leishmania donovani MHOM/IN/Dd8 amastigote carrying firefly luciferase gene infected in mouse J774A1 cells assessed as relative luminescence unit at 12.5 ug/mL after 72 hrs; format: functional; details: for inhibition: J774.A1
# Summary of the method: (§1)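 J774A.1 macrophages (1.5 × 10⁴/well) were seeded in RPMI-1640 with 10% FCS at 37 °C under CO₂. After 24 h they were infected with stationary-phase luciferase-expressing promastigotes (4 × 10³/well). The medium was then replaced with compound at 0.195-12.5 μg/mL for 72 h. Steady Glo luminescence (RLU) was read, and inhibition was calculated against untreated controls. IC50 values are the mean of two independent assays.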
# KB = assay: Cytotoxicity against human KB cells by MTT assay; format: cell-based
# Summary of the method: (§2)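 J774A.1 or KB cells were grown in RPMI with 10% FCS. Exponentially growing cells (1 × 10⁴/well) were exposed to a range of compound concentrations (DMSO stocks diluted in medium) for 72 h at 37 °C. MTT was added for 2 h, formazan was dissolved in DMSO, and absorbance was read at 544 nm. IC50 was the concentration giving 50% viability loss versus medium-only cells, estimated by template.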
# Leishmania donovani [3] = assay: Antileishmanial activity against Leishmania donovani MHOM/IN/Dd8 amastigote carrying firefly luciferase gene infected in mouse J774A1 cells assessed as relative luminescence unit after 72 hrs; format: functional, organism-based; details: MHOM/IN/Dd8, J774.A1, 72 h; summary of the method: as §1
# [4] = Selectivity index, ratio of IC50 for Leishmania donovani MHOM/IN/Dd8 amastigote to IC50 for human KB cells
# J774.A1 [5] = assay: Cytotoxicity against mouse J774A1 at 12.5 ug/mL by MTT assay; format: cell-based
# Leishmania donovani [6] = assay: Antileishmanial activity against Leishmania donovani MHOM/IN/Dd8 amastigote infected in golden hamster assessed as parasite reduction at 50 mg/kg, ip for 5 consecutive days; format: functional; parameters: scale not given: the % may be the effect or the level left; details: route intraperitoneal
# Summary of the method: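 Golden hamsters (40-45 g) were infected intracardially with 1 × 10⁷ amastigotes. Animals with +1 infection by spleen biopsy were randomized, 5-6 per sample. Intraperitoneal dosing started 2 days after biopsy and ran for 5 consecutive days. Biopsies taken 7 days after the last dose were Giemsa-stained and counted. Percentage inhibition was corrected for initial burden and the rise in untreated controls.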
# J774.A1 [7] = assay: Cytotoxicity against mouse J774A1 by MTT assay; format: cell-based; summary of the method: as §2
# Leishmania donovani [8] = assay: Antileishmanial activity against Leishmania donovani MHOM/IN/Dd8 amastigote carrying firefly luciferase gene infected in mouse J774A1 cells assessed as relative luminescence unit at 10 ug/mL after 72 hrs; format: functional; details: MHOM/IN/Dd8, J774.A1, 72 h
# Leishmania donovani [9] = assay: Ratio of drug to pentamidine for antileishmanial activity against Leishmania donovani MHOM/IN/Dd8 in mouse J774A1 cells by intracellular amastigote assay; format: functional, J774.A1
smiles,measurement,setting,value
COc1ccc(C/N=C2\NC(=O)/C(=C/c3cn(CCCCCOc4ccc(C#N)cc4)c4ccccc34)N2)cc1OC,inhibition at 10 µg/mL,Leishmania donovani [1],93.7%
same,inhibition,Leishmania donovani [2],inactive
O=C1N/C(=N\Cc2ccccc2)N/C1=C\c1c[nH]c2ccccc12,inhibition,Leishmania donovani [1],inactive
same,inhibition,Leishmania donovani [2],inactive
N=C(N)c1ccc(OCCCCCOc2ccc(C(=N)N)cc2)cc1.O=S(=O)(O)CCO,IC50,KB,2.7 µM
same,IC50,Leishmania donovani [3],20.4 µM
same,Ratio IC50,[4],<1
O=C1NC(=S)N/C1=C\c1c[nH]c2ccccc12,inhibition,Leishmania donovani [1],inactive
same,inhibition,Leishmania donovani [2],inactive
CCCC/N=C1\NC(=O)/C(=C/c2cn(CCCCCOc3ccc(C#N)cc3)c3ccccc23)N1,inhibition at 10 µg/mL,Leishmania donovani [1],88%
same,inhibition,Leishmania donovani [2],inactive
N#Cc1ccc(OCCCCCn2cc(/C=C3\NC(=S)NC3=O)c3ccccc32)cc1,inhibition at 10 µg/mL,Leishmania donovani [1],95.1%
same,inhibition at 12.5 µg/mL,"Leishmania donovani [2]; MHOM/IN/Dd8, J774.A1, 72 h",62%
same,IC50,Leishmania donovani [3],18.2 µM
same,Activity,J774.A1 [5],Non-toxic
same,Activity,Leishmania donovani [6],62.1%
O=C1NC(=S)N/C1=C\c1cn(CCCCCN2CCN(c3ccccc3)CC2)c2ccccc12,inhibition at 10 µg/mL,Leishmania donovani [1],88.3%
same,inhibition,Leishmania donovani [2],inactive
same,IC50,J774.A1 [7],> 100 µg/mL
N#Cc1ccc(OCCCCCn2cc(/C=C3\NC(=N)NC3=O)c3ccccc32)cc1,inhibition at 10 µg/mL,Leishmania donovani [8],0%
N#Cc1ccc(OCCCCCn2cc(C=O)c3ccccc32)cc1,inhibition,Leishmania donovani [1],inactive
same,inhibition,Leishmania donovani [2],inactive
CSC1=N/C(=C\c2cn(CCCCCOc3ccc(C#N)cc3)c3ccccc23)C(=O)N1,inhibition at 10 µg/mL,Leishmania donovani [1],75.4%
same,IC50,J774.A1 [7],> 100 µg/mL
N#Cc1ccc(OCCCCCn2cc(/C=C3\N/C(=N/Cc4ccccc4)NC3=O)c3ccccc32)cc1,inhibition at 10 µg/mL,Leishmania donovani [1],93.9%
same,inhibition,Leishmania donovani [2],inactive
N#Cc1ccc(OCCCCn2cc(/C=C3\NC(=S)NC3=O)c3ccccc32)cc1,inhibition at 10 µg/mL,Leishmania donovani [1],58.8%
same,IC50,J774.A1 [7],> 100 µg/mL
CSC1=N/C(=C\c2cn(CCCCCOc3ccc(C#N)cc3)c3ccccc23)C(=O)N1C,inhibition at 10 µg/mL,Leishmania donovani [1],63.2%
same,IC50,J774.A1 [7],> 100 µg/mL
N/C(=N\O)c1ccc(OCCCCCn2cc(/C=C3\NC(=S)NC3=O)c3ccccc32)cc1 (mixture of isomers),inhibition at 10 µg/mL,Leishmania donovani [8],0%
COc1ccc(C/N=C2\NC(=O)/C(=C/c3c[nH]c4ccccc34)N2)cc1OC,inhibition,Leishmania donovani [1],inactive
same,inhibition,Leishmania donovani [2],inactive
CN1C(=S)NC(=O)/C1=C\c1cn(CCCCCOc2ccc(C#N)cc2)c2ccccc12,inhibition at 10 µg/mL,Leishmania donovani [1],46.4%
same,IC50,J774.A1 [7],14.8 µg/mL
N#Cc1ccc(OCCCCCCn2cc(/C=C3\NC(=S)NC3=O)c3ccccc32)cc1,inhibition at 10 µg/mL,Leishmania donovani [1],71.3%
same,IC50,J774.A1 [7],2.3 µg/mL
N#Cc1ccc(OCCCCCn2cc(/C=C3\N/C(=N/c4ccccc4)NC3=O)c3ccccc32)cc1,inhibition at 10 µg/mL,Leishmania donovani [1],92.8%
same,inhibition,Leishmania donovani [2],inactive
N#Cc1ccc(OCCCCCn2cc(/C=C3\NC(=S)NC3=O)c3cccnc32)cc1,IC50,KB,187 µM
same,IC50,Leishmania donovani [3],6.5 µM
same,inhibition at 10 µg/mL,Leishmania donovani [8],97%
same,Ratio IC50,[4],28.6
CN1C(=S)NC(=O)/C1=C\c1cn(CCCCCOc2ccc(/C(N)=N/O)cc2)c2ccccc12,inhibition at 10 µg/mL,Leishmania donovani [1],88.2%
same,IC50,KB,108 µM
same,IC50,Leishmania donovani [3],2 µM
same,inhibition at 10 µg/mL,Leishmania donovani [8],99.3%
same,Ratio IC50,[4],53.4
same,fold change (FC),Leishmania donovani [9],10
O=C1NC(=S)N/C1=C\c1cn(CCCCCOc2ccccc2)c2ccccc12,inhibition at 10 µg/mL,Leishmania donovani [1],40.7%
same,IC50,J774.A1 [7],> 100 µg/mL
Nc1cc(OCCCCCn2cc(/C=C3\NC(=S)NC3=O)c3ccccc32)ccn1,inhibition at 10 µg/mL,Leishmania donovani [8],32.2%
N#Cc1ccc(OCCCCCn2cc(/C=C3\NC(=O)NC3=O)c3ccccc32)cc1,inhibition,Leishmania donovani [1],inactive
same,inhibition,Leishmania donovani [2],inactive
same,IC50,J774.A1 [7],33 µg/mL
NC(=O)c1ccc(OCCCCCn2cc(/C=C3\NC(=S)NC3=O)c3ccccc32)cc1 (mixture of isomers),inhibition at 10 µg/mL,Leishmania donovani [8],48.9%
N#Cc1ccc(OCCCCCn2cc(/C=C3\NC(=S)NC3=O)c3cc(Br)ccc32)cc1 (mixture of isomers),inhibition at 10 µg/mL,Leishmania donovani [8],12.6%
